Assay outcomes deposited in PubChem by Broad Institute.
INS-1E GSIS act: GLuc luminescence reporter in INS-1E cells, primary screen for activators of glucose-dependent secretion of insulin; INS-1E GLuc reporter insulin secretion, 2-3 h; activation, % at 16.6 µM; hit rate 0.61% among 370,000; AID 743287;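 active = lowest replicate activation of at least 40%, so every replicate reaches that level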;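 note: 0% = median of neutral control wells and 100% = median of IBMX positive control wells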
CDK5 p35 inh: CDK5/p35 (human) kinase inhibition; Recombinant CDK5/p35, ADP-Glo luminescence, 60 min; inhibition, % at 10 µM; hit rate 0.01% among 330,000; AID 488839;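 active = highest replicate inhibition of at least 50% and at least 75% of replicates reaching 50%; inconclusive = only one of the two criteria met; inactive = both criteria failed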;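 note: plate controls were DMSO neutral control for no effect and GW8510 at 10 µM for full effect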
Target sequence (Q00535 whole entry, looked up): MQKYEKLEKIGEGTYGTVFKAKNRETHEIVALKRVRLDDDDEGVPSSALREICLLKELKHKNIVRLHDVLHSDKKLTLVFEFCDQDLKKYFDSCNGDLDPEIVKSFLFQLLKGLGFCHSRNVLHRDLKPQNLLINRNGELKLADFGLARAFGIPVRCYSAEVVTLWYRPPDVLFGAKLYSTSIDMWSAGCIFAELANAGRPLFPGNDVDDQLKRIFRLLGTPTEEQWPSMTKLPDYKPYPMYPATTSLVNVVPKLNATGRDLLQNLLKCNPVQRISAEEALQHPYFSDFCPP
Target sequence (Q15078 whole entry, looked up): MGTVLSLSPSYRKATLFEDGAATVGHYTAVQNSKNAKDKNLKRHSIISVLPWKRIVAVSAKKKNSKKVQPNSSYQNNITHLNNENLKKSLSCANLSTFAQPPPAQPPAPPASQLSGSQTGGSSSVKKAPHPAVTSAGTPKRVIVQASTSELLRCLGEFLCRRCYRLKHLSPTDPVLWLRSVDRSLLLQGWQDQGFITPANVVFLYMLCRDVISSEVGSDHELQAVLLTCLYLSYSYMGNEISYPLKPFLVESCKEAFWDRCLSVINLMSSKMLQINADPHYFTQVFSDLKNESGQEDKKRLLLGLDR
PAX8 reporter: PAX8 transcriptional activity inhibition. RMG-I TPO-luciferase reporter, SteadyGlo, 24 h. hit rate 1.2% among 360,000. inhibition, % at 12.6 µM;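 active = mean replicate inhibition at least 60% with every replicate also reaching 60%; inconclusive = only one of the two criteria is met; inactive = mean below 60% and not all replicates reaching 60%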;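 note: luciferase light reporting Pax8 driven TPO promoter activity; plate controls were median of neutral control wells for no effect and mitoxantrone controls for full effect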
HIV Env fusion: HIV envelope-mediated fusion inhibition | HeLa-JRFL Env/CEM21 cell fusion, luciferase | inhibition, % at 12.3 µM | hit rate 1.1% among 360,000 | AID 651610;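 active = mean replicate inhibition score of at least 50 and every replicate individually at or above 50; inconclusive = only one of the two criteria met; inactive = mean below 50 and not all replicates reaching 50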;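 note: 0% = plate neutral controls and 100% = maraviroc near 300 nM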
dFosB act-1: activators of mouse delta FosB homodimer. hit rate 0.99% among 340,000. purified delta FosB, TAMRA-CDK5 oligo fluorescence polarization; percent of positive-control signal above neutral wells. AID 493131. activation, % at 25 µM;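 active = mean activation above about 17%, with every replicate also reaching it, limit read from the data, passing the limit was not always enough; inconclusive = only one of the two conditions met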
Cneo AK release: causes C. neoformans cell lysis | adenylate kinase release luminescence, 4 h; normalised: neutral wells 0, clomiphene wells 100 | lysis activity, % at 15 µM | hit rate 0.2% among 360,000 | AID 651654;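 active = mean lysis activity across replicates of at least 80%, whatever share of replicates individually reach that level; inactive = mean lysis activity below 80%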
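Material: C. neoformans cells | Amount: Yeast cell density of 5 × 10^6 cells/mL | Medium: Fresh YPD growth medium | Dosing: Single dose | Times: Static 4 h at 37 °C with compound, 1 h detection | Detection: AK luminescence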
dFosB act-2: activators of mouse delta FosB homodimer DNA binding | shares compounds with dFosB act-1 | purified delta FosB, TAMRA-CDK5 oligo fluorescence polarization; normalised: neutral wells 0, positive control 100 | activation, % at 24.9 µM | 2,400 tested, under 10 active | AID 588690;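 active = highest replicate activation at or above 34% and every replicate reaching that threshold; inconclusive = meets only one of the two criteria; inactive = meets neither criterion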;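 note: higher polarization means more probe DNA bound by delta FosB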
Active calls of the source: *; [ ] = remark or other dose. Compounds with a hit are over-represented: about 2.9% of the library has one in this group of screens.

What do the screens show for `CN(C)c1nc(NCc2ccccc2)nc(N/N=C/c2ccc(Cl)cc2Cl)n1`?
CDK5 p35 inh: -0.4; PAX8 reporter: -3.3; HIV Env fusion: -29.8; dFosB act-1: 17.4*; dFosB act-2: 5.0

What do the screens show for `COc1ccc2c3c(n(C)c2c1)[C@H](CO)N(Cc1ccc(F)cc1)CC31CCN(CC2CCOCC2)CC1`?
INS-1E GSIS act: -10.9; HIV Env fusion: -5.3[16.7 µM]

How did CCN(CC)CCN(C(=O)c1ccc2c(c1)OCCO2)c1nc2cc(C)cc(C)c2s1 do in these assays?
INS-1E GSIS act: -18.2; CDK5 p35 inh: -0.6; PAX8 reporter: -10.1; HIV Env fusion: 11.7; dFosB act-1: 29.6*; Cneo AK release: 1.5; dFosB act-2: 4.4

Results for COc1ccc(C)c2sc(NC(=O)c3cccc(N4C(=O)CCC4=O)c3)nc12 ?
INS-1E GSIS act: 8.7; CDK5 p35 inh: 0.7; PAX8 reporter: -12.0; HIV Env fusion: -23.7; dFosB act-1: 52.7*; Cneo AK release: -0.4; dFosB act-2: 6.8

What do the screens show for `CO[C@H]1CN(C)C(=O)c2cc(NC(=O)c3ccc(F)cc3)ccc2OC[C@@H](C)N(C(=O)CN(C)C)C[C@H]1C`?
INS-1E GSIS act: -0.1; PAX8 reporter: -0.9; HIV Env fusion: -5.4[16.7 µM]; Cneo AK release: -11.6

Results for CC(=O)N/C(=C\c1ccccc1)C(=O)OCC(=O)NC(=O)c1ccccc1 ?
INS-1E GSIS act: 20.0; CDK5 p35 inh: -0.7; PAX8 reporter: -5.2; HIV Env fusion: -8.1; dFosB act-1: 0.5

Results for O=C(C[C@@H]1C[C@@H]2c3cc(NC(=O)NC4CCCC4)ccc3O[C@@H]2[C@@H](CO)O1)NCc1ccccc1F ?
INS-1E GSIS act: 5.2; PAX8 reporter: -1.0; HIV Env fusion: -24.3[16.7 µM]; Cneo AK release: -4.4

Results for COc1ccc2c3c([nH]c2c1)[C@@H](CO)N(Cc1ccccc1F)CC31CN(C(=O)C2CCC2)C1 ?
INS-1E GSIS act: -3.3; PAX8 reporter: 26.6

Results for CCOc1ccc(-n2c(SCC(=O)N3CCc4ccccc43)nnc2-c2c[nH]c3ccccc23)cc1 ?
INS-1E GSIS act: -2.7; CDK5 p35 inh: 3.8; PAX8 reporter: 15.4; HIV Env fusion: -9.0; dFosB act-1: 27.2*; Cneo AK release: 1.6; dFosB act-2: 3.7

Results for COc1ccc(OC)c(-c2cc(C(=O)Nc3ccc(F)cc3F)no2)c1 ?
INS-1E GSIS act: 9.6; CDK5 p35 inh: 1.2; PAX8 reporter: 8.5; HIV Env fusion: 8.3; dFosB act-1: 33.3*; Cneo AK release: -0.6; dFosB act-2: 6.2

Results for CCOC(=O)c1c(NC(=O)c2nn(CC)cc2Br)sc2c1CCCCC2 ?
CDK5 p35 inh: 0.7; HIV Env fusion: 11.6; dFosB act-1: -9.0; Cneo AK release: -0.5

How did CCCC/C=C/C(NC(=O)CCc1ccccc1)c1ccccc1 (stereo not given) do in these assays?
INS-1E GSIS act: -32.1; CDK5 p35 inh: 1.1; PAX8 reporter: -20.5; HIV Env fusion: 14.8; dFosB act-1: -4.8; Cneo AK release: 0.1

What do the screens show for `COc1ccc(-c2cnc3c(c2)C(=O)N([C@H](C)CO)C[C@H](C)[C@H](CN(C)C(=O)CN(C)C)O3)cc1`?
INS-1E GSIS act: 15.3; HIV Env fusion: 3.0[16.7 µM]; Cneo AK release: -5.8

What do the screens show for `Cc1ccc(C(=O)Nc2nc(C)c(C(=O)Nc3ccc4c(c3)CCC4)s2)cc1`?
INS-1E GSIS act: 10.9; CDK5 p35 inh: 0.4; PAX8 reporter: -59.8; HIV Env fusion: -362.2; dFosB act-1: 20.8*; Cneo AK release: -2.1; dFosB act-2: -1.7

How did COc1ccc([C@H]2C/C=C\C[C@H](c3ccccc3)NC(=O)CCC(=O)N2)c(OC)c1 do in these assays?
INS-1E GSIS act: -2.1

Results for O=C(Nc1ccc([N+](=O)[O-])cc1Br)c1cc2ccccc2nc1Cl ?
INS-1E GSIS act: -1.9; CDK5 p35 inh: -0.3; PAX8 reporter: -20.7; HIV Env fusion: -22.9; dFosB act-1: 112.8*; Cneo AK release: 3.2; dFosB act-2: -5.9

What do the screens show for `CSc1ccc(/C=C/C(=O)OCC(=O)c2ccc[nH]2)cc1`?
INS-1E GSIS act: 3.4; CDK5 p35 inh: -4.2; PAX8 reporter: -27.5; HIV Env fusion: -10.0; dFosB act-1: 22.4*; Cneo AK release: -0.9; dFosB act-2: -2.2

What do the screens show for `O=C(Nc1cc(Cl)cc(Cl)c1)c1cnn2cccnc12`?
CDK5 p35 inh: 2.0; PAX8 reporter: -24.0; HIV Env fusion: -70.4; dFosB act-1: 4.9

Results for C[C@@H]1CN([C@H](C)CO)C(=O)c2cc(C#Cc3ccccc3)cnc2O[C@@H]1CN(C)C(=O)C1CC1 ?
INS-1E GSIS act: 10.1; HIV Env fusion: -21.5[16.7 µM]; Cneo AK release: -1.3

Results for Cc1cccc(OCC(=O)NNC(=O)Nc2cccc(Cl)c2)c1C ?
CDK5 p35 inh: 0.3; dFosB act-1: 17.9*; Cneo AK release: 3.4; dFosB act-2: 6.9

How did CC(=O)c1cn(CC(=O)Nc2ccc(C)cc2C)c2ccccc12 do in these assays?
CDK5 p35 inh: 2.0; dFosB act-1: 27.9*; Cneo AK release: 1.5; dFosB act-2: 7.6

What do the screens show for `CO[C@H]1CN(C)C(=O)c2cc(NC(=O)c3ccccc3)ccc2OC[C@@H](C)N(C)C[C@@H]1C`?
INS-1E GSIS act: 24.4; Cneo AK release: 50.3

How did C[C@H]1CN([C@@H](C)CO)C(=O)Cc2cc(NC(=O)Cn3cnnn3)ccc2O[C@H]1CN(C)Cc1ccc(-c2ccccc2)cc1 do in these assays?
INS-1E GSIS act: -11.5; PAX8 reporter: -9.1; Cneo AK release: -0.2

How did CCN(CC)CCNC(=S)Nc1ccc2nc(N3CCCC3)cc(C)c2c1 do in these assays?
INS-1E GSIS act: 13.6; CDK5 p35 inh: 1.5; PAX8 reporter: 24.1; HIV Env fusion: 7.1; dFosB act-1: 32.1*; dFosB act-2: 0.9

Results for O=C(c1cccnc1)N1CC2(C1)[C@@H](c1ccccc1)[C@@H](CO)N2Cc1ccncc1 ?
INS-1E GSIS act: 9.6

How did O=C(CSc1nnc(-c2n[nH]c3ccccc23)n1-c1ccccc1)Nc1cccc(Cl)c1 do in these assays?
INS-1E GSIS act: 0.4; CDK5 p35 inh: -3.5; PAX8 reporter: 33.0; HIV Env fusion: 69.9*; dFosB act-1: 25.4*; dFosB act-2: 7.9

What do the screens show for `COc1ccc(CNc2oc(-c3cccc4ccccc34)nc2C#N)cc1`?
INS-1E GSIS act: 3.4; CDK5 p35 inh: 2.0; dFosB act-1: -10.0; Cneo AK release: 0.7

What do the screens show for `Cc1ccccc1C(=O)NNC(=O)CSc1nc(-c2ccccc2)cc(=O)[nH]1`?
INS-1E GSIS act: 1.1; CDK5 p35 inh: 1.4; PAX8 reporter: 6.1; HIV Env fusion: -6.0; dFosB act-1: 40.3*; dFosB act-2: 3.8
